These results are taken from article PMC3401020 (Bioorganic & medicinal chemistry, 2011).

The target of one data set is T1, COX-2 (Mus musculus, UniProt Q05769).
T1 sequence (Q05769 18-604): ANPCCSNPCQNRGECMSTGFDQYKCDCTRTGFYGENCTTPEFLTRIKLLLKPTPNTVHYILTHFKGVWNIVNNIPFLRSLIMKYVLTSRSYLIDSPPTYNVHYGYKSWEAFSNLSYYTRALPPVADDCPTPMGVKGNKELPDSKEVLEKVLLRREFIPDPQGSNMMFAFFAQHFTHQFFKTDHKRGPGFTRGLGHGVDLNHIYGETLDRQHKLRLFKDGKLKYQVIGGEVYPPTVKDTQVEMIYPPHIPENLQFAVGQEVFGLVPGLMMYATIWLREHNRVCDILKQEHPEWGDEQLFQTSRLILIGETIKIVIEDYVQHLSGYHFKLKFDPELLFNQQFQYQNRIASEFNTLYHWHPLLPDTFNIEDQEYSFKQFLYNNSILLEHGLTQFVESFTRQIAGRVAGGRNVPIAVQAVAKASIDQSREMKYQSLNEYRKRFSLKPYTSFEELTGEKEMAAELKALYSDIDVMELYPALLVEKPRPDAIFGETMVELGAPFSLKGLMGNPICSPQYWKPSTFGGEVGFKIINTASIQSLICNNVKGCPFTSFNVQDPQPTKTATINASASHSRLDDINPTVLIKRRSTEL
In words: COX-2 inhibition, conversion of [14C]-arachidonic acid to [14C]-prostaglandins. The following applies: 25 μM concentration. The class given is biochemical, murine. Put shortly: (§1)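 Carbaborane esters of indomethacin screened at 25 μM against ovine COX-1 and murine COX-2, measuring conversion of [14C]-arachidonic acid to [14C]-prostaglandins. Reactions were stopped, then substrate consumption was read by thin-layer chromatography.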

Data set [1] concerns the target T2, COX-1 (Ovis aries, UniProt P05979).
T2 sequence (P05979 25-600): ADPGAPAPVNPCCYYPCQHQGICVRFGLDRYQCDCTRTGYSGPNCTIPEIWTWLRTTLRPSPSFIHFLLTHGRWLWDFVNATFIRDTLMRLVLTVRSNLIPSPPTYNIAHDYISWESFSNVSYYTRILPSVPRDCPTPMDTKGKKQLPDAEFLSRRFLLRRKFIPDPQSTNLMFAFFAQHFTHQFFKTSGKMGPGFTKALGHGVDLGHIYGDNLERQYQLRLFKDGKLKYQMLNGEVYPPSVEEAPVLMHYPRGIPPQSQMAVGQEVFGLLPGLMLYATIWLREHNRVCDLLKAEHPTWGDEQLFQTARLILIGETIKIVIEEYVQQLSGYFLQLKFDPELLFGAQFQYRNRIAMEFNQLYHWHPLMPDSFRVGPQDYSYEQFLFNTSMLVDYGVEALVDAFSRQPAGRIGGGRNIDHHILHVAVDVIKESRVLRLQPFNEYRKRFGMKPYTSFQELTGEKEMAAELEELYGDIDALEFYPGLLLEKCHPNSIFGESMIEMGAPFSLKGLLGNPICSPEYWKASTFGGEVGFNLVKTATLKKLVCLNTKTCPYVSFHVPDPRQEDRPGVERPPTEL
Kind of data set: COX-1 inhibition, conversion of [14C]-arachidonic acid to [14C]-prostaglandins. The following applies: 25 μM concentration. The class given is biochemical, ovine. Put shortly:
as §1

Data set [2] is described as follows: NMR stability measurements in wet methanol. The class given is physicochemical. The following applies: assay timescale.
Data set [3] addresses T2, COX-1. The following applies: already reported; cited from earlier work.

As for “2-{1-[(4-Chlorophenyl)carbonyl]-5-methoxy-2-methyl-1H-indol-3-yl}acetic acid 1-(1,2-dicarba-closo-dodecaboranyl) ester [5o]”, on COX-2, the “COX-2 inhibition in screen” value is on record as “by far the best COX-inhibition”. The “COX-1 inhibition in screen” value on COX-1 [1] is recorded as “by far the best COX-inhibition”. Besides, the “stability in wet methanol (NMR)” value in data set [2] was “stable”.

As to `COc1ccc2c(c1)c(CC(=O)Oc1ccccc1)c(C)n2C(=O)c1ccc(Cl)cc1` [compound 10], the “IC50 COX-1” value on COX-1 [3] was “inactive”.
